Substitutions are numbered along the chain they refer to.
Assays:
GluRδ2^Lc = target: T1, GluRδ2^Lc (Rattus norvegicus, UniProt Q63226, A654T); assay type: cell-based; settings: for spontaneously active current relative to baseline with Ba^2+: 0.5 mM Ba^2+ exchanged with 0.5 mM of the divalent cation
T1 sequence (Q63226 24-1007 A654T): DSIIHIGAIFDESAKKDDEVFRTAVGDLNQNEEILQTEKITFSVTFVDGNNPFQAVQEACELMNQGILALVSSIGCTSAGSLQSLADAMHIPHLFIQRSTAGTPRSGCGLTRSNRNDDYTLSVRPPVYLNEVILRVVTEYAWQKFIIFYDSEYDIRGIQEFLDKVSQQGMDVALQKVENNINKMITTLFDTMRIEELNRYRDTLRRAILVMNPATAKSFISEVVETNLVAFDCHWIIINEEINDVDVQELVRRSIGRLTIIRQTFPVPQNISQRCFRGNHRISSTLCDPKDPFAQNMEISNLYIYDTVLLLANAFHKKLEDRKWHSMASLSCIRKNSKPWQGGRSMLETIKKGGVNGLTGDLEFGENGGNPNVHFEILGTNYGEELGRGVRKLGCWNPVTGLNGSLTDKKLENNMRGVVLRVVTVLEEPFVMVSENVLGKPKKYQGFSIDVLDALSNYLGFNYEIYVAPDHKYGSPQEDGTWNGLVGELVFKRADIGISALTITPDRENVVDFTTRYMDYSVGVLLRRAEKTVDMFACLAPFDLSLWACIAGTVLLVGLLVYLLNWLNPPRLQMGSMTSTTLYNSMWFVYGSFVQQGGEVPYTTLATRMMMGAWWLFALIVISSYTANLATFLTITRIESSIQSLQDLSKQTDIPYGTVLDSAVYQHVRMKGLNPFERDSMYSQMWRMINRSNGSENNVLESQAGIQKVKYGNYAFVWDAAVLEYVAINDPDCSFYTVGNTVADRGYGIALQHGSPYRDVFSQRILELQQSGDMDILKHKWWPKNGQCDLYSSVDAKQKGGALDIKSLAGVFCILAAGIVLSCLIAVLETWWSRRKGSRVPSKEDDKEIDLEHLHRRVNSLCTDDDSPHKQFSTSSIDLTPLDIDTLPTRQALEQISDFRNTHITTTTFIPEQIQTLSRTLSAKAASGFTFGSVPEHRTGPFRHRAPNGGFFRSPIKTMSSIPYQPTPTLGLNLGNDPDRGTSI

GluRδ2^Wt = target: T2, GluRδ2^Wt (Rattus norvegicus, UniProt Q63226); test: Two-electrode voltage-clamp recordings in Xenopus oocytes expressing GluRδ2^Wt; assay type: cell-based; settings: 0.5 mM Ba^2+ exchanged with 0.5 mM of the divalent cation
T2 sequence (Q63226 24-1007): T1 sequence (Q63226 24-1007 A654T) with T631A
Summary of the method: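 Oocytes injected with wild-type receptor cRNA the day after excision and collagenase treatment. Two-electrode voltage clamp at −40 mV and 23°C, 24–72 h post-injection. Bath: 90 mM NaCl, 3 mM KCl, 0.5 mM BaCl2, 10 mM HEPES, pH 7.6. Ba2+ was replaced by 0.5 mM Mg2+, Zn2+, Mn2+, Sr2+ or Ca2+, or Ca2+ was raised stepwise. Choline or NMDG chloride kept osmolarity and Cl− constant. Baseline was current without Ca2+.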

| spontaneously active current relative to baseline with Ba^2+ (GluRδ2^Lc) | effect of divalent cation on currents at GluRδ2^Wt (GluRδ2^Wt) | modulation of GluRδ2^Lc currents by extracellular Na^+ (GluRδ2^Lc; current-voltage relationship at 0, 30, 60, 90 mM Na^+, -60 to +30 mV) | Structure (SMILES) |
| --- | --- | --- | --- |
| 2.66 ± 0.13 | no changes were observed |  | [Mn+2] [Mn^2+] |
| 1.33 ± 0.05 | no changes were observed |  | [Sr+2] [Sr^2+] |
| 1.33 ± 0.02 | no changes were observed |  | [Zn+2] [Zn^2+] |

Second part, the molecule before the results:

| Structure (SMILES) | spontaneously active current relative to baseline with Ba^2+ (GluRδ2^Lc) | effect of divalent cation on currents at GluRδ2^Wt (GluRδ2^Wt) | modulation of GluRδ2^Lc currents by extracellular Na^+ (GluRδ2^Lc; current-voltage relationship at 0, 30, 60, 90 mM Na^+, -60 to +30 mV) |
| --- | --- | --- | --- |
| [Mg+2] [Mg^2+] | 1.06 ± 0.01 |  |  |
| [Na+] [Na^+] |  |  | does not modulate GluRδ2 |

Reference: publication PMC2806602 (The Journal of neuroscience : the official journal of the …, 2009)
